In ChEMBL document CHEMBL1151895, “Discovery, synthesis, and biological evaluation of piperidinol analogs with anti-tuberculosis activity” (Bioorg Med Chem, 2009):
Converted amounts (≈) assume the structure as drawn.

Tests used:
[1] = Cytotoxicity against african green monkey Vero cells after 72 hrs by alamar blue assay; format: cell-based; settings: chlorocebus sabaeus, read-out: LD50
How it was run: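 Vero cells grown in phenol-free L15 medium with glutamine, penicillin-streptomycin and 10% bovine calf serum at 37°C. Compounds tested by microplate dilution for 72 h at 37°C. alamarBlue then added and plates incubated overnight at 37°C. Drug LD50 determined.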

[2] = system: Mycobacterium tuberculosis; experiment: Antimicrobial activity against Mycobacterium tuberculosis H37Rv after 9 to 12 days by CLSI microbroth dilution technique; format: functional
How it was run: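 M. tuberculosis H37Rv grown in Middlebrook 7H9 with 10% OADC to OD600 0.4–0.6, frozen in aliquots of known CFU/mL. Compounds serially diluted in DMSO, added to 7H9 medium; 2×10^4 bacteria per well. Incubated at 37 °C for […]. MIC90 read visually as concentration inhibiting 90% of growth. Isoniazid control run in each experiment.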

[3] = Therapeutic index, CC50 for african green monkey Vero cells to MIC for Mycobacterium tuberculosis H37Rv; format: cell-based
Mus musculus = experiment: Toxicity in mouse assessed as death at 50 to 100 mg/kg; format: organism-based; parameters: dose 50-100 mg/kg; settings: in vivo

SMILES	CC50 at 72 h [1]	MIC [2]	selectivity ratio [3]	Activity (Mus musculus)
OC(COc1ccccc1)CN1CCC(O)(c2ccc(Cl)c(C(F)(F)F)c2)CC1 (racemic)	19.5 µg/mL (≈ 45.4 µM)	10.4 µg/mL (≈ 24.2 µM)	1.9	
O[C@@H](COc1ccc(OC(F)(F)F)cc1)CN1CCC(O)(c2ccc(Cl)c(C(F)(F)F)c2)CC1	17.7 µg/mL (≈ 34.4 µM)	3.6 µg/mL (≈ 7.01 µM)	4.9	
O[C@@H](COc1ccc(Cl)cc1)CN1CC=C(c2ccc(Cl)cc2)CC1		> 200 µg/mL		
O[C@@H](COc1ccc(Cl)cc1)CN1CCC(O)(c2ccc(Cl)cc2)CC1		25 µg/mL (≈ 63.1 µM)		
O[C@H](COc1ccc(OC(F)(F)F)cc1)CN1CCC(O)(c2ccc(Cl)c(C(F)(F)F)c2)CC1	17.6 µg/mL (≈ 34.3 µM)	7.3 µg/mL (≈ 14.2 µM)	2.4	
O[C@@H](COc1ccc(Cl)cc1)CN1CCC(O)(c2ccc(Cl)c(C(F)(F)F)c2)CC1	18.2 µg/mL (≈ 39.2 µM)	1.4 µg/mL (≈ 3.02 µM)	13.3	Toxic
O[C@@H](CSc1ccccc1)CN1CCC(O)(c2ccc(Cl)c(C(F)(F)F)c2)CC1	37.1 µg/mL (≈ 83.2 µM)	8.3 µg/mL (≈ 18.6 µM)	4.4	
O[C@H](COc1ccccc1)CN1CCC(O)(c2ccc(Cl)c(C(F)(F)F)c2)CC1	34.9 µg/mL (≈ 81.2 µM)	8.3 µg/mL (≈ 19.3 µM)	4.2	
O[C@@H](COc1ccc(F)cc1)CN1CCC(O)(c2ccc(Cl)c(C(F)(F)F)c2)CC1	20.8 µg/mL (≈ 46.4 µM)	10.4 µg/mL (≈ 23.2 µM)	2	
O[C@@H](COc1ccc(Cl)cc1)CN1CCC(O)(c2cccc(C(F)(F)F)c2)CC1		25 µg/mL (≈ 58.2 µM)		
N#CC1(c2ccccc2)CCN(C[C@@H](O)COc2ccc(Cl)cc2)CC1		25 µg/mL (≈ 67.4 µM)		
O[C@@H](COc1ccc(Cl)c(Cl)c1)CN1CCC(O)(c2ccc(Cl)c(C(F)(F)F)c2)CC1	18 µg/mL (≈ 36.1 µM)	3.1 µg/mL (≈ 6.22 µM)	5.8	
O[C@H](CSc1ccccc1)CN1CCC(O)(c2ccc(Cl)c(C(F)(F)F)c2)CC1	35.7 µg/mL (≈ 80.1 µM)	5.2 µg/mL (≈ 11.7 µM)	6.8	
O[C@H](COc1ccc(C(F)(F)F)cc1)CN1CCC(O)(c2ccc(Cl)c(C(F)(F)F)c2)CC1	18.7 µg/mL (≈ 37.6 µM)	1.7 µg/mL (≈ 3.41 µM)	11	
O[C@H](COc1ccc(F)cc1)CN1CCC(O)(c2ccc(Cl)c(C(F)(F)F)c2)CC1	25.8 µg/mL (≈ 57.6 µM)	3.9 µg/mL (≈ 8.71 µM)	6.6	
O[C@@H](COc1ccc(Cl)cc1)CN1CCC(O)(c2ccccc2)CC1		100 µg/mL (≈ 276 µM)		
OC(COc1ccc(Cl)cc1)CN1CCC(O)(c2ccc(Cl)c(C(F)(F)F)c2)CC1 (racemic)	17.9 µg/mL (≈ 38.6 µM)	1.5 µg/mL (≈ 3.23 µM)	11.9	
Cc1cccc(C)c1OC[C@@H](O)CN1CCC(O)(c2ccc(Cl)c(C(F)(F)F)c2)CC1	19 µg/mL (≈ 41.5 µM)	4.7 µg/mL (≈ 10.3 µM)	4.1	
O[C@@H](COc1ccccc1)CN1CCC(O)(c2ccc(Cl)c(C(F)(F)F)c2)CC1	27.7 µg/mL (≈ 64.4 µM)	18.8 µg/mL (≈ 43.7 µM)	1.5	
O[C@H](COc1ccc(Cl)cc1)CN1CCC(O)(c2ccc(Cl)c(C(F)(F)F)c2)CC1	17.9 µg/mL (≈ 38.6 µM)	3.8 µg/mL (≈ 8.18 µM)	4.7	
O[C@H](COc1ccc(Cl)c(Cl)c1)CN1CCC(O)(c2ccc(Cl)c(C(F)(F)F)c2)CC1	18.7 µg/mL (≈ 37.5 µM)	7.3 µg/mL (≈ 14.6 µM)	2.6	
O[C@@H](COc1ccc(C(F)(F)F)cc1)CN1CCC(O)(c2ccc(Cl)c(C(F)(F)F)c2)CC1	18.3 µg/mL (≈ 36.8 µM)	5.2 µg/mL (≈ 10.4 µM)	3.5	
Cc1cccc(C)c1OC[C@H](O)CN1CCC(O)(c2ccc(Cl)c(C(F)(F)F)c2)CC1	19.3 µg/mL (≈ 42.1 µM)	5.9 µg/mL (≈ 12.9 µM)	3.3	
